SENP8 block-1: blocks the human protease SENP8. purified SENP8, Z-RLRGG-aminoluciferin cleavage, luminescence. AID 2540. inhibition, % at 10 µM. Q96LD8. 330,000 compounds, 1.2% hits; in the data active = inhibition above about 50%
Target sequence (Q96LD8 whole entry, looked up): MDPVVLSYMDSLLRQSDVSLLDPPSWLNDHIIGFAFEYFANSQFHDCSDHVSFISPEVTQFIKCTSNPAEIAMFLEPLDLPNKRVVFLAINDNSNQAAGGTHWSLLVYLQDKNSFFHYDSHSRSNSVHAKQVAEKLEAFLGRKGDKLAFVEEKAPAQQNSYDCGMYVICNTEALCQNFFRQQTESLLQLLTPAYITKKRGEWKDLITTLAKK
SENP6 block: SENP6 protease inhibition; Q9GZR1; Recombinant SENP6 catalytic domain, aminoluciferin luminescence; inhibition, % at 10 µM; 330,000 compounds, 1.8% hits; AID 2599;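 active = inhibition above about 50% at the single tested dose, limit read from the data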;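 also: plate controls were DMSO wells with enzyme for no effect and DMSO wells lacking enzyme for full effect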
Target sequence (Q9GZR1 628-1112 limits assumed): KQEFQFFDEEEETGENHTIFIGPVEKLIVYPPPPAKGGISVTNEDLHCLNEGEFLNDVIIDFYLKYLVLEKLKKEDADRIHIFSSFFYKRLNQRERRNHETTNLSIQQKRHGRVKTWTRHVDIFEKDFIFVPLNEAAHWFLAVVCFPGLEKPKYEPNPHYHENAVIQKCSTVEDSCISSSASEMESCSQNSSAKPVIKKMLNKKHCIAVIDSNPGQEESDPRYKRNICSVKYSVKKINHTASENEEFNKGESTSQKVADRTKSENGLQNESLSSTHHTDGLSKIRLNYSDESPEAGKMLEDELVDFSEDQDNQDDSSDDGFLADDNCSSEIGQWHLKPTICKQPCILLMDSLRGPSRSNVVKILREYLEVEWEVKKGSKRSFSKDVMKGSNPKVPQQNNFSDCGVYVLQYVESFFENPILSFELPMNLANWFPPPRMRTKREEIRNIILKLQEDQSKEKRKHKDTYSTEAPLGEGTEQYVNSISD
SENP7 inh: blocks the human protease SENP7 | inhibition, % at 5 µM | Q9BQF6 | recombinant SENP7, Z-RLRGG-aminoluciferin luminescence, 40 min | 330,000 compounds, 1.5% hits;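 active = inhibition above about 50% at the single test dose, limit read from the data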;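 also: plate controls were DMSO with enzyme for no effect and no enzyme buffer wells for full effect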
Platelet DG rel: modulates dense granule release in human platelets. inhibition, %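 (compounds screened at 7.5 µM in platelet-rich plasma)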. 300,000 compounds, 0.22% hits. AID 1663. human platelet-rich plasma, SFLLRN dense granule ATP release, luminescence;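 active = mean replicate score, as percent of positive control, at or above 50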
SENP1 inh: blocks the human SENP1 SUMO protease catalytic domain; inhibition, % at 10 µM; recombinant SENP1 catalytic domain, CyPet-SUMO1-YPet FRET cleavage; Q9P0U3; 360,000 compounds, 0.21% hits;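 active = inhibition at least 30% at 10 µM, raw YFP signal under a set limit, fluorescence ratio 0.5 to 1.5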;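 also: 0% = enzyme with DMSO and 100% = no enzyme wells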
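Controls: no-enzyme wells low, DMSO-plus-enzyme wells high control. Test system: human recombinant His6-tagged SENP1 catalytic domain enzyme. Reagent: SFCypet-SUMO1-SFYpet FRET protein substrate, 25 nM final. Doses: one dose per compound, 10 µM, 0.5% DMSO. Detection: FRET, CFP and YFP emission. Timing: 50 min reaction at room temperature.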
SENP8 block-2: SENP8 (human) protease inhibition; recombinant SENP8, Nedd8 substrate fluorescence; inhibition, % at 20 µM; 360,000 compounds, 0.64% hits; AID 602440; in the data active = inhibition mostly above about 40%, no sharp cut-off; inactive = mostly below about 27%
SENP8 conf: confirmation of human SENP8 protease inhibitors; inhibition, % at 12.5 µM; shares compounds with SENP7 inh; AID 488912; 6,200 compounds, 40% hits; Recombinant SENP8, Z-RLRGG-aminoluciferin luminescence, 60 min;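 active = mean inhibition across replicates above about 50%, limit read from the data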
SENP6 confirm: human SENP6 inhibition, confirmed; shares compounds with SENP7 inh; recombinant SENP6, Z-RLRGG-aminoluciferin luminescence; inhibition, % at 12.5 µM; 6,200 compounds, 58% hits
SENP7 confirm: confirmation of human SENP7 protease inhibitors | inhibition, % at 12.5 µM | shares compounds with SENP7 inh | 6,200 compounds, 69% hits | AID 488917 | recombinant SENP7, Z-RLRGG-aminoluciferin luminescence, 40 min
Casp3 SENP sel: caspase-3 inhibition (SENP selectivity assay) | 6,200 compounds, 60% hits | shares compounds with SENP7 inh | purified caspase-3, Z-DEVD-aminoluciferin luminescence, 60 min | inhibition, % at 12.5 µM;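 active = mean inhibition above about 50%, limit read from the data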;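 also: plate controls were enzyme with DMSO for no effect and wells without caspase-3 for full effect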
Luc interf: luminescence interference (SENP counter-screen). 6,200 compounds, 39% hits. shares compounds with SENP7 inh. inhibition, % at 12.5 µM. Pre-incubated SENP8/Z-RLRGG-aminoluciferin, luciferase luminescence interference. AID 488919;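 active = mean inhibition above about 50% when retested at one dose, limit read from the data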;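 also: plate controls were DMSO wells with completed reaction for no effect and substrate without enzyme for full effect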
* hit, by the source's call; nt = no result given. Most compounds without a hit are left out; they make up all but 2.6% or so of the library.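 The calls were made as follows, unless noted: active = mean inhibition above about 50% in the one-dose retest (limit read from the data); inactive = the rest.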

SMILES | SENP8 block-1 | SENP6 block | SENP7 inh | Platelet DG rel | SENP1 inh | SENP8 block-2 | SENP8 conf | SENP6 confirm | SENP7 confirm | Casp3 SENP sel | Luc interf
CCOc1ccc(/C=C2/SC(=O)NC2=S)cc1 | 45 | 74* | 10 | -21 | -8 | 12 | 19 | 20 | 41 | 8 | 22
Cc1ccc(CC(=O)Nc2ncc([N+](=O)[O-])s2)cc1 | 88* | 91* | 63* | -10 | -14 | -175 | 93* | 93* | 99* | 91* | 55*
COc1ccc(Cn2c(O)c(C=Nc3ccc(O)cc3)c3ccccc3c2=O)cc1 | 3 | 67* | 47 | 30 | -26 | -24 | 5 | 36 | 10 | 4 | 0
CCCCC(=O)N1CCN(c2nc3ccc(F)cc3s2)CC1 | 73* | 84* | 82* | 6 | 3 | 1 | 78* | 75* | 95* | 89* | 49
O=C(NC1=C(Nc2ccc(F)cc2)C(=O)c2ccccc2C1=O)c1ccc(Cl)cc1 | 19 | 63* | 25 | 0 | 1 | 93* | 36 | 60* | 19 | 8 | -1
CC(=Nc1ccc(C)cc1)c1sc2ccccc2c1O | 90* | 94* | 96* | 20 | -22 | -53 | 95* | 96* | 101* | 85* | 48
Cc1nc(/N=C\c2ccc(N(C)C)cc2)sc1C | 60* | 3 | 10 | -1 | 1 | 0 | -24 | -14 | -8 | -9 | -5
CC(SC1CCCC1)C(=O)NC(C)(C#N)C(C)C (stereo not given) | -5 | -6 | -7 | 4 | -1 | 4 | nt | nt | nt | nt | nt
Cc1sc2ncn(CC(=O)NCCN3CCOCC3)c(=O)c2c1S(=O)(=O)N1CCC(C)CC1 | 2 | -2 | 9 | -4 | 1 | 8 | nt | nt | nt | nt | nt
Cc1ccccc1Cn1nnc(-c2cccc(C(=O)O)c2)n1 | 31 | 71* | 33 | 14 | 2 | 6 | 64* | 61* | 86* | 52* | 72*
CCOc1ccc(/C=N/NC(=O)c2ccc(Cn3cc(Br)cn3)o2)cc1 | 3 | 55* | 8 | -5 | -1 | -48 | 22 | 17 | 57* | 23 | 50
CCOC(=O)c1cnc2c(C(=O)OCC)cnn2c1N | 1 | -32 | 4 | -3 | 0 | -74 | nt | nt | nt | nt | nt
O=C(NC1=NCCS1)c1ccc(Cl)c(Cl)c1 | 43 | 70* | 60* | -6 | 0 | 27 | 11 | 63* | 49 | 65* | 9
COCCNC(=O)c1n[nH]c2ccccc12 | -16 | 3 | -3 | -1 | 1 | 9 | nt | nt | nt | nt | nt
O=C(Nc1cccc(O)c1)c1c(O)c2ccccc2[nH]c1=O | 62* | 48 | 86* | 10 | -1 | -26 | 7 | 50* | 78* | 57* | 44
CC(=O)N(C)c1ccc(N=NC2C(=O)N(C(N)=S)N=C2C)cc1 (stereo not given) | 77* | 2 | 80* | 0 | 3 | 15 | 86* | 84* | 97* | 95* | 87*
COc1ccc(CCn2nc(C)c([N+](=O)[O-])c2C)cc1 | 30 | 71* | 59* | -10 | 2 | 1 | 57* | 53* | 82* | 79* | 62*
O=C(c1ccc(F)cc1)c1cc2ccccc2o1 | 51* | 84* | 67* | -7 | 3 | 18 | 7 | 46 | 84* | 57* | 18
Cc1cccc(NCc2nc3ccccc3n2C)c1 | 29 | 50* | 56* | 1 | 1 | 15 | 42 | 42 | 79* | 71* | 56*
COC(=O)c1cccc(NC(=O)c2onc3c2CCCC3)c1 | 76* | 92* | 79* | -2 | 1 | 19 | -4 | 47 | 79* | 61* | 65*
Cc1cc(C(=O)COC(=O)c2ccc(N)cc2)c(C)n1-c1c(C)n(C)n(-c2ccccc2)c1=O | -7 | 4 | 4 | 0 | -1 | 10 | nt | nt | nt | nt | nt
O=C(Cn1cc(SCc2ccc(Cl)cc2)c2ccccc21)N1CCOCC1 | 44 | 67* | 49 | -5 | -1 | 19 | 13 | 65* | 82* | 26 | 21
COc1ccc(NC(=S)N2CCN(c3ccc([N+](=O)[O-])cc3)CC2)cc1OC | -13 | -19 | -5 | -6 | -10 | 17 | nt | nt | nt | nt | nt
CCC(C(=O)OC)n1cnc2c(nnn2-c2ccc(OC)cc2)c1=O (stereo not given) | 6 | -2 | 1 | 7 | 2 | 19 | nt | nt | nt | nt | nt
COc1cccc(C(C[N+](=O)[O-])c2c(C)[nH]n(-c3ccccc3)c2=O)c1 (stereo not given) | 65* | 83* | 85* | 17 | 4 | 73* | 8 | 8 | 2 | -3 | -2
SMILES | SENP8 block-1 | SENP6 block | SENP7 inh | Platelet DG rel | SENP1 inh | SENP8 block-2 | SENP8 conf | SENP6 confirm | SENP7 confirm | Casp3 SENP sel | Luc interf
CSc1ccc(C2N=C(c3ccccc3)NO2)cc1 (stereo not given) | 45 | 61* | 11 | 5 | 1 | -100 | 20 | 7 | 34 | 11 | 18
CSCc1c(C(=O)N2CCCc3ccccc32)oc2ccccc12 | 0 | -22 | -6 | nt | -1 | 0 | nt | nt | nt | nt | nt
Cc1cc(-c2cccs2)n[nH]1 | -1 | -10 | 3 | 2 | -2 | 7 | nt | nt | nt | nt | nt
O=C(CCc1nnc2ccc(NCc3ccccc3)nn12)NCC1CCN(C2CCCC2)C1 (stereo not given) | -8 | -3 | -5 | -6 | -17 | 0 | nt | nt | nt | nt | nt
Cc1ccccc1-c1nnn(CC(=O)N2CCN(S(=O)(=O)c3ccc(Cl)cc3)CC2)n1 | -2 | 11 | -1 | -28 | 1 | 13 | nt | nt | nt | nt | nt
O=C(c1cccs1)N1CCCc2ccccc21 | -4 | -13 | 2 | -2 | 1 | 9 | nt | nt | nt | nt | nt
NCC1CC2c3ccccc3C1c1ccccc12 (stereo not given) | -3 | -15 | -2 | 0 | 2 | 25 | nt | nt | nt | nt | nt
Cc1ccc2oc(-c3ccccc3C(=O)O)cc(=O)c2c1 | -11 | -6 | -1 | -37 | 3 | -17 | nt | nt | nt | nt | nt
CSc1ccccc1C(=O)Nc1ccc2c(c1)CCC2 | 42 | 52* | 49 | -1 | -1 | 6 | 47 | 44 | 77* | -6 | 54*
Cc1ccc(N=Nc2ccc(O)cc2)c(Br)c1 | 56* | 64* | 20 | 5 | 3 | 16 | 74* | 73* | 86* | 23 | 69*
C/C(=N\NC(=O)c1c(C)nc2ccccn12)c1ccc(N2CCOCC2)cc1 | -3 | 8 | 1 | 1 | -1 | 1 | nt | nt | nt | nt | nt
C/C(=N\OCC(=O)Nc1ccccc1Br)c1cccs1 | -4 | -1 | 1 | -8 | 0 | 12 | nt | nt | nt | nt | nt

Screening results deposited in PubChem BioAssay by several laboratories.
